Consider seven molecules from ChEMBL document CHEMBL1124257, “An examination of O-2-isocephems as orally absorbable antibiotics” (J Med Chem, 1988).

For data set [1], the system named is Escherichia coli. In words: Minimum inhibitory concentration (MIC) against Escherichia coli by 2-fold microdilution technique. It counts as functional. An outline of the steps:
(§1)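 For each organism, an overnight culture was grown in Mueller-Hinton broth at 37 °C. Twofold microtiter dilutions in Nutrient Broth covered 0.005–125 µg/mL. Each well received about 10^4 organisms, and plates were incubated 18 h at 37 °C. MIC was the lowest concentration giving no visible growth.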

The test system of data set [2] is Haemophilus influenzae. In words: Minimum inhibitory concentration (MIC) against Haemophilus influenzae by 2-fold microdilution technique. It is filed as functional. The note with it: Haemophilus influenzae; read-out: MIC. An outline of the steps: as §1
In data set [3] the test system is Klebsiella pneumoniae. Nature of the data set: Minimum inhibitory concentration (MIC) against Klebsiella pneumoniae by 2-fold microdilution technique. It counts as functional. Put shortly: as §1
(In general: Broth dilution looks for growth in wells or tubes with falling amounts of substance.)

Data set [4] relates to Proteus mirabilis. Nature of the data set: Minimum inhibitory concentration (MIC) against Proteus mirabilis by 2-fold microdilution technique. It is filed as functional. Put shortly:
as §1

For data set [5], the system named is Streptococcus pneumoniae. Nature of the data set: Minimum inhibitory concentration (MIC) against Streptococcus pneumoniae by 2-fold microdilution technique. The following applies: Streptococcus pneumoniae; read-out: MIC. It counts as functional. Put shortly:
as §1

In data set [6] the test system is Enterococcus faecalis. In words: Minimum inhibitory concentration (MIC) against Streptococcus faecalis by 2-fold microdilution technique. It counts as functional. The note with it: Enterococcus faecalis; read-out: MIC. Put shortly: as §1
In data set [7] the test system is Streptococcus pyogenes. In words: Minimum inhibitory concentration (MIC) against Streptococcus pyogenes by 2-fold microdilution technique. It is filed as functional. The following applies: Streptococcus pyogenes; read-out: MIC. An outline of the steps:
as §1

The test system of data set [8] is Staphylococcus aureus. Nature of the data set: Minimum inhibitory concentration (MIC) against Staphylococcus aureus by 2-fold microdilution technique. It counts as functional. The following applies: Staphylococcus aureus; read-out: MIC. Put shortly: as §1
The subject of data set [9] is Mus musculus. Nature of the data set: Area under curve(AUC) was measured in mice after oral administration. The note with it: in vivo. It counts as ADME, organism-based. Further details: concentration or dose not given beside the values; unit not given here. Put shortly:
(§2)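 Male Swiss-Webster mice (20 ± 2 g) were given a single 50 mg/kg oral dose by gavage. Blood concentrations and urine levels were measured by microbiological assay, and urinary recovery was taken over 0–6 h.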

Data set [10] in a line: Cmax was measured in mice after an oral dose of 50 mg/kg. Further details: dose 50 mg/kg, route oral. The following applies: mouse, in vivo. It is filed as ADME, organism-based. An outline of the steps: as §2
The species named for data set [11] is Mus musculus. Nature of the data set: Percentage of dose recovered after 0-6 hr in the urine of mice was measured. It is filed as ADME, organism-based. The note with it: in vivo. An outline of the steps:
as §2

Data set [12] can be described thus: Half life was measured. It is filed as ADME. An outline of the steps: as §2
The subject of data set [13] is Escherichia coli. Nature of the data set: Minimum inhibitory concentration (MIC) […] against Escherichia coli. It is filed as functional. An outline of the steps: as §1
The test system of data set [14] is Escherichia coli. Nature of the data set: Protective dose (PD50) against Escherichia coli infected mice. The following applies: read-out: PD50. It is filed as functional. An outline of the steps:
(§3)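 Male Swiss-Webster mice (20 ± 2 g) were challenged intraperitoneally with enough bacteria to kill untreated controls within 72 h. Drug was given orally by gavage twice: at 0 and 2 h after E. coli challenge, or at 1 and 3.5 h after S. pneumoniae challenge. PD50 is the dose in mg/kg per dose that protects 50% of animals.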

The test system of data set [15] is Streptococcus pneumoniae. In words: Protective dose (PD50) against Streptococcus pneumoniae infected mice. It is filed as functional. The note with it: Streptococcus pneumoniae; read-out: PD50. An outline of the steps:
as §3

For data set [16], the system named is Streptococcus pneumoniae. In words: Minimum inhibitory concentration (MIC) […] against Streptococcus pneumoniae. It counts as functional. An outline of the steps: as §1
The mark [17] stands for this setting: Escherichia coli, read-out: MIC.
The mark [18] stands for this setting: Klebsiella pneumoniae, read-out: MIC.
Where [19] appears, read: Proteus mirabilis, read-out: MIC.
[20] abbreviates: Streptococcus pneumoniae, read-out: MIC.

In brackets after ≈: the same amount, converted by molar mass.

Regarding `CC1=C(C(=O)O)N2C(=O)[C@@H](NC(=O)[C@H](N)c3ccccc3)[C@H]2SC1` [CEPHALEXIN ANHYDROUS], the MIC in data set [1] (setting [17]) worked out at 8 µg/mL (≈ 23 µM); in data set [2] it was 4 µg/mL (≈ 11.5 µM); in data set [3] (setting [18]), 16 µg/mL (≈ 46.1 µM); in data set [4] (setting [19]), 4 µg/mL (≈ 11.5 µM); in data set [5], 0.5 µg/mL (≈ 1.44 µM); in [6], 32 µg/mL (≈ 92.1 µM). The MIC in [7] and in data set [8] was 0.5 µg/mL (≈ 1.44 µM) in each case.
`C/C=C/C1=C(C(=O)O)N2C(=O)[C@@H](NC(=O)[C@H](N)c3ccc(O)cc3)[C@H]2SC1.O` (relative stereo; 56) [CEFPROZIL, (E)-]: the AUC in data set [9] was determined as 42. The Cmax (in general, the highest concentration seen after dosing) in data set [10] turned out to be 46000 ng/mL. Also, the “Urinary recovery (% of dose, 0-6 h)” value in data set [11] is given as 85%. For the same molecule, the half-life (in general, the time needed for the level to fall by half in the phase considered) in data set [12] is 29 min. Further, the MIC in data set [1] was 1 µg/mL; in data set [13], 2 µg/mL; in data set [2], 2 µg/mL; in [3], 2 µg/mL; in [4], 0.25 µg/mL; in [5], 0.03 µg/mL. Also, the MIC in data set [16] was determined as 0.016 µg/mL; in data set [6], 2 µg/mL; in data set [7], 0.016 µg/mL; in data set [8] it was 0.13 µg/mL. The results for the ED50 in [14] and in data set [15] were 1.2 mg/kg and 0.4 mg/kg, respectively.
For `N[C@@H](C(=O)N[C@@H]1C(=O)N2C(C(=O)O)=C(/C=C/C(F)(F)F)OC[C@H]12)c1ccc(O)cc1`, the MIC in data set [1] (setting [17]) stood at 4 µg/mL (≈ 9.36 µM); in data set [13] (setting [17]), 4 µg/mL (≈ 9.36 µM); in data set [2] it was 2 µg/mL (≈ 4.68 µM); in [3] (setting [18]), 16 µg/mL (≈ 37.4 µM); in data set [4] (setting [19]) it was 16 µg/mL (≈ 37.4 µM); in data set [5], 0.016 µg/mL (≈ 0.0374 µM). The MIC worked out at 0.016 µg/mL (≈ 0.0374 µM) in data set [16] (setting [20]), 0.13 µg/mL (≈ 0.304 µM) in data set [6], 0.008 µg/mL (≈ 0.0187 µM) in data set [7] and 0.5 µg/mL (≈ 1.17 µM) in data set [8]. Besides, the ED50 in [14] is > 50 mg/kg; in [15], > 12.5 mg/kg.
With `C=CCC1=C(C(=O)O)N2C(=O)[C@@H](NC(=O)[C@H](N)c3ccc(O)cc3)[C@H]2SC1`, the AUC in data set [9] amounted to 41. The molecule further returned a Cmax in data set [10] of 45000 ng/mL. Also, the “Urinary recovery (% of dose, 0-6 h)” value in data set [11] was determined as 79%. In addition, the half-life in data set [12] was 34 min. The MIC came out at 4 µg/mL (≈ 10.3 µM) in data set [1] (setting [17]); 1 µg/mL (≈ 2.57 µM) in data set [2]; 4 µg/mL (≈ 10.3 µM) in data set [3] (setting [18]); 1 µg/mL (≈ 2.57 µM) in data set [4] (setting [19]); 0.03 µg/mL (≈ 0.077 µM) in data set [5]; 18 µg/mL (≈ 46.2 µM) in data set [6]. The results for the MIC in data set [7] and in [8] were 0.016 µg/mL (≈ 0.0411 µM) and 0.13 µg/mL (≈ 0.334 µM), respectively.
`N[C@@H](C(=O)N[C@@H]1C(=O)N2C(C(=O)O)=C(C3CC3)OC[C@H]12)c1ccc(O)cc1`: the MIC was found to be 4 µg/mL (≈ 10.7 µM) in data set [1] (setting [17]); 4 µg/mL (≈ 10.7 µM) in data set [13] (setting [17]); 8 µg/mL (≈ 21.4 µM) in data set [2]; 16 µg/mL (≈ 42.9 µM) in [3] (setting [18]); 2 µg/mL (≈ 5.36 µM) in data set [4] (setting [19]); 0.03 µg/mL (≈ 0.0804 µM) in [5]. For the same molecule, the MIC in [16] (setting [20]) was 0.03 µg/mL (≈ 0.0804 µM); in data set [6], 1 µg/mL (≈ 2.68 µM); in [7] it was 0.016 µg/mL (≈ 0.0429 µM); in data set [8], 0.25 µg/mL (≈ 0.67 µM). Further, the ED50 was > 50 mg/kg in data set [14] and 3.6 mg/kg in [15].
In [9], `C=CCC1=C(C(=O)O)N2C(=O)[C@@H](NC(=O)[C@H](N)c3ccc(O)cc3)[C@H]2CO1` came in with an AUC of 32. The molecule further registered a maximum concentration (Cmax) in data set [10] of 31000 ng/mL. Moreover, the “Urinary recovery (% of dose, 0-6 h)” value in data set [11] is on record as 46%. This molecule also returned a half-life in [12] of 32 min. Moreover, the MIC came out at 2 µg/mL (≈ 5.36 µM) in [1] (setting [17]); 4 µg/mL (≈ 10.7 µM) in data set [13] (setting [17]); 2 µg/mL (≈ 5.36 µM) in data set [2]; 16 µg/mL (≈ 42.9 µM) in data set [3] (setting [18]); 1 µg/mL (≈ 2.68 µM) in data set [4] (setting [19]); 0.03 µg/mL (≈ 0.0804 µM) in data set [5]. The MIC in [16] (setting [20]) is 0.016 µg/mL (≈ 0.0429 µM); in data set [6] it was 1 µg/mL (≈ 2.68 µM); in [7], 0.008 µg/mL (≈ 0.0214 µM); in data set [8], 0.13 µg/mL (≈ 0.348 µM). Besides, the ED50 in data set [14] was found to be 9.2 mg/kg; in data set [15], 1 mg/kg.
Turning to `CC1=C(C(=O)O)N2C(=O)[C@@H](NC(=O)[C@H](N)c3ccc(O)cc3)[C@H]2CO1`, the MIC in data set [1] (setting [17]) was 8 µg/mL (≈ 23 µM); in data set [13] (setting [17]), 8 µg/mL (≈ 23 µM); in data set [2] it was 8 µg/mL (≈ 23 µM); in data set [3] (setting [18]) it was 8 µg/mL (≈ 23 µM); in data set [4] (setting [19]), 4 µg/mL (≈ 11.5 µM); in data set [5], 0.13 µg/mL (≈ 0.374 µM). Moreover, the MIC in [16] (setting [20]) was found to be 0.13 µg/mL (≈ 0.374 µM); in data set [6], 16 µg/mL (≈ 46.1 µM); in data set [7] it was 0.13 µg/mL (≈ 0.374 µM); in data set [8] it was 1 µg/mL (≈ 2.88 µM). The figures for the ED50 in data set [14] and in data set [15] were 11 mg/kg and 2.1 mg/kg, respectively.
